Assay results as given in ChEMBL document CHEMBL1145837, “Design and synthesis of 4,6-di-tert-butyl-2,3-dihydro-5-benzofuranols as a novel series of antiatherogenic antioxidants” (J Med Chem, 2003).

Assays:
[1] = tested on: Oryctolagus cuniculus; experiment: Distribution of compound into VLDL lipoprotein fraction of WHHL Rabbit's plasma after oral administration; format: ADME, organism-based; details: in vivo
Outline: (§1)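 WHHL rabbits given test compound orally (250 mg/kg) once daily for 9 days; at 24 h after final dose plasma lipoproteins isolated by Havel procedure, EtOAc-extracted, compound content per mg lipoprotein measured by reverse-phase HPLC. Mean ± range, n = 2.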

[2] = tested on: Oryctolagus cuniculus; experiment: Distribution of compound into LDL lipoprotein fraction of WHHL Rabbit's plasma after oral administration; format: ADME, organism-based; details: in vivo; outline: as §1
[3] = tested on: Oryctolagus cuniculus; experiment: Distribution of compound into HDL lipoprotein fraction of WHHL Rabbit's plasma after oral administration; ND means not detected; format: ADME, organism-based; details: in vivo; outline: as §1
[4] = species: Oryctolagus cuniculus; experiment: Inhibition of LDL oxidation induced by cupric ions (CuSO4) at 1 uM expressed as % control.; format: functional
Outline: (§2)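 Rabbit LDL (d 1.019–1.063 g/mL, sequential ultracentrifugation) at 200 μg/mL with compound at stated concentration, oxidized by soybean lipoxygenase type-IS or CuSO4 at 37 °C for 24 h in CO2 incubator. Read-out: TBARS and LDL fluorescence by gel permeation chromatography (0.1 M NaCl, 0.05 M Tris pH 7.4); expressed as % of control; duplicate or more.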

[5] = species: Oryctolagus cuniculus; experiment: Inhibition of LDL oxidation induced by cupric ions (CuSO4) at 10 uM expressed as % control.; format: functional; outline: as §2
[6] = target: T1, Seed linoleate 13S-lipoxygenase-1 (Glycine max) (UniProt P08170); experiment: Inhibition of LDL oxidation induced by soybean lipoxygenase (SLO) at 0.5 uM expressed as % control.; format: functional; outline: as §2
T1 sequence (whole entry): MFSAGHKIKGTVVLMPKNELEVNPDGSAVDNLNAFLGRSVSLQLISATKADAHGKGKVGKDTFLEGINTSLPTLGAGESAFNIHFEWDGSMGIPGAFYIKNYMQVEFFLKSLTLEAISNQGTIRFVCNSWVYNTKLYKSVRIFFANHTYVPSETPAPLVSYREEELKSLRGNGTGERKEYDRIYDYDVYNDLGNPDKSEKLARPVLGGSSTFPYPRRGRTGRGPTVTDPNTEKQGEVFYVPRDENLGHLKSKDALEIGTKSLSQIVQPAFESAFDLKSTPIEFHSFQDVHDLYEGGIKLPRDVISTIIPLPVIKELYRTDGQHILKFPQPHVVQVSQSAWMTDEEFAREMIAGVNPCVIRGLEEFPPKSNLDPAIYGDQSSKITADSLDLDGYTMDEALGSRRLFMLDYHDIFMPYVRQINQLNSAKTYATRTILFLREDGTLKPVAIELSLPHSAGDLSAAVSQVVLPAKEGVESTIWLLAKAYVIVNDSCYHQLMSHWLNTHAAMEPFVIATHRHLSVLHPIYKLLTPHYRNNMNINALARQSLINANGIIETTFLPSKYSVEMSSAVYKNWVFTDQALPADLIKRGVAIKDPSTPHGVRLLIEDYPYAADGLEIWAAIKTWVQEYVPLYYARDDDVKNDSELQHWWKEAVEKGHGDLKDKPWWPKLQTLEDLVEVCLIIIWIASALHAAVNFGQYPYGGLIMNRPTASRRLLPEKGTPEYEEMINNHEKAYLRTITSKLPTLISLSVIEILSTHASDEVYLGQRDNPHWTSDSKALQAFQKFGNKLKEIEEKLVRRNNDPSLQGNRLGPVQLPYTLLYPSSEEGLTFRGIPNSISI

[7] = target: T1, Seed linoleate 13S-lipoxygenase-1 (Glycine max); experiment: Inhibition of LDL oxidation induced by soybean lipoxygenase (SLO) at 5 uM expressed as % control.; format: functional; outline: as §2
[8] = Inhibition of MCLA chemiluminescence generated by autoxidation of linoleic acid
Outline: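 Linoleic acid peroxyl radicals from autoxidation of 1 mM linoleic acid in 1-butanol with 10 μM MCLA, 10 min at 37 °C under air; quenching measured as change in MCLA chemiluminescence after compound addition; IC50 derived; duplicate or more.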

[9] = tested on: Oryctolagus cuniculus; experiment: Distribution of compound into HDL lipoprotein fraction of WHHL Rabbit's plasma after oral administration; format: ADME, organism-based; details: in vivo; outline: as §1

| Structure (SMILES) | VLDL [1] | LDL [2] | HDL [3] | LDL oxidation remaining, % of control [6] | LDL oxidation remaining, % of control [7] | HDL [9] | LDL oxidation remaining, % of control [4] | LDL oxidation remaining, % of control [5] | IC50 [8] |
| --- | --- | --- | --- | --- | --- | --- | --- | --- | --- |
| CC(C)(C)c1cc2c(c(C(C)(C)C)c1O)CC(C(C)(C)C)O2 (stereo unspecified) | 27.69 µg/mg | 5.08 µg/mg | Not detected | 99% | 1.8% |  | 74% | 11% | 8.4 µM |
| CC(C)(C)c1cc2c(c(C(C)(C)C)c1O)CC1(CCCCCC1)O2 |  |  |  | 93.4% | 2.3% |  | 91% | 9% | 7.9 µM |
| CC(C)(C)c1cc2c(c(C(C)(C)C)c1O)CCO2 |  |  |  | 36% | 6.9% |  | 53% | 11% | 7.2 µM |
| CC(C)(C)c1cc2c(c(C(C)(C)C)c1O)CC1(CCCCCCC1)O2 |  |  |  | 97.2% | 9% |  | 92% | 22% | 9.4 µM |
| CC(C)(Sc1cc(C(C)(C)C)c(O)c(C(C)(C)C)c1)Sc1cc(C(C)(C)C)c(O)c(C(C)(C)C)c1 [PROBUCOL] | 5.48 µg/mg | 2.57 µg/mg |  | 73.9% | 14% | 0.44 µg/mg | 87% | 28% | 165 µM |
| CC(C)(C)c1cc2c(c(C(C)(C)C)c1O)CC1(CCCCC1)O2 |  |  |  | 34.1% | 0% |  | 77% | 16% | 9.3 µM |
| CC(C)(C)c1cc2c(c(C(C)(C)C)c1O)CC(Cc1ccccc1)(Cc1ccccc1)O2 |  |  |  | 63.5% | 3.6% |  | 93% | 11% | 10.6 µM |

Second part, led by results:

| VLDL [1] | LDL [2] | HDL [3] | LDL oxidation remaining, % of control [6] | LDL oxidation remaining, % of control [7] | HDL [9] | Structure (SMILES) | LDL oxidation remaining, % of control [4] | LDL oxidation remaining, % of control [5] | IC50 [8] |
| --- | --- | --- | --- | --- | --- | --- | --- | --- | --- |
|  |  |  | 88.4% | 18.5% |  | CCCCCCCC1(CCCCCCC)Cc2c(cc(C(C)(C)C)c(O)c2C(C)(C)C)O1 | 89% | 83% |  |
|  |  |  | 9.4% | 1.3% |  | CCC1(CC)Cc2c(cc(C(C)(C)C)c(O)c2C(C)(C)C)O1 | 77% | 10% | 4.3 µM |
|  |  |  | 46.2% | 0.4% |  | CC(C)(C)c1cc2c(c(C(C)(C)C)c1O)CC1(CCCC1)O2 | 85% | 12% | 6.6 µM |
|  |  |  | 75.5% | 2.7% |  | CCCCCCC1(CCCCCC)Cc2c(cc(C(C)(C)C)c(O)c2C(C)(C)C)O1 | 86% | 23% |  |
|  |  |  | 39.8% | 1.8% |  | CC1(C)Cc2c(cc(C(C)(C)C)c(O)c2C(C)(C)C)O1 | 56% | 10% | 6.7 µM |
| 25.64 µg/mg | 9.34 µg/mg | Not detected | 91.5% | 7.1% |  | CC(C)CCC1(CCC(C)C)Cc2c(cc(C(C)(C)C)c(O)c2C(C)(C)C)O1 | 78% | 23% | 5.7 µM |
| 57.07 µg/mg | 11.04 µg/mg |  | 51.5% | 0.5% | 3.22 µg/mg | CCCCC1(CCCC)Cc2c(cc(C(C)(C)C)c(O)c2C(C)(C)C)O1 | 82% | 12% | 7.9 µM |
| 1.16 µg/mg | 0.36 µg/mg | Not detected | 89.8% | 11.3% |  | CCCCCCCCC1(CCCCCCCC)Cc2c(cc(C(C)(C)C)c(O)c2C(C)(C)C)O1 | 85% | 72% | 5.6 µM |
|  |  |  | 33.3% | 0% |  | CCCC1(CCC)Cc2c(cc(C(C)(C)C)c(O)c2C(C)(C)C)O1 | 87% | 13% | 4 µM |
| 119.25 µg/mg | 28.6 µg/mg |  | 60.9% | 4.6% | 2.98 µg/mg | CCCCCC1(CCCCC)Cc2c(cc(C(C)(C)C)c(O)c2C(C)(C)C)O1 [BO-653] | 96% | 42% | 4.6 µM |
|  |  |  | 71.8% | 4.7% |  | CC(C)(C)c1cc2c(c(C(C)(C)C)c1O)CC1(CCOCC1)O2 | 87% | 22% | 8.2 µM |
